Results filed as inconclusive are left out.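 Rule for the calls, unless noted: active = inhibition over a set limit, the all-compound mean plus 3 SD, in both replicate runs; inconclusive = over that limit in just one replicate run; inactive = at or under that limit in both runs.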
Experiments:
[1] = OD615 S. cerevisiae growth inhibition, permissive medium, pilot counter-assay, permissive growth control for S. cerevisiae lifespan shortening project (AID 705;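 active = growth inhibition above 25% in both replicates, a cutoff set 3 SD above the mean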); details: OD615, 24 h, at 10 µM, hits give high values
Summary of the method: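 Material: engineered DeaD yeast; compound dosing: one dose 10 µM, DMSO 0.25% final; measure: yeast growth inhibition indicated by reduced 24 h OD615; detection: OD615 turbidity read; incubation: cells pre-grown 4 h, then 24 h compound exposure, 30 °C humidified; medium: permissive synthetic complete medium with raffinose and galactose carbon sources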

[2] = Restrictive medium S. cerevisiae growth inhibition, OD615, pilot screen of yeast lifespan reduction project, restrictive growth control (AID 706;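 active = growth inhibition above a set limit, 3 SD over mean compound inhibition, in both replicates, cut at about 43% in these data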;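 note: modified DeaD lifespan yeast strain shifted to restrictive glucose medium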); details: OD615, 48 h, at 10 µM, hits give high values
Summary of the method: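 material = engineered S. cerevisiae DeaD strain | medium = glucose-based CSMM-D restrictive medium | times = 4 h pre-incubation, 48 h exposure at 30 °C | technique = OD615 absorbance reading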

[3] = viability gain of MRP-1-high H69AR cells under doxorubicin, pilot screen, MRP-1 activator project, CellTiter-Glo, duplicate (AID 807;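 active = viability increase at or above a cutoff of the median across tested compounds plus 3 SD, cut at about 8.5% in these data, passing the limit was not always enough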;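 note: compound pretreatment 18-22 h then 72 h combined with doxorubicin; 0% = doxorubicin alone and 100% = vehicle without doxorubicin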); details: H69AR viability with doxorubicin, CellTiter-Glo luminescence; at 10 µM; hits give high values
[4] = growth suppression of beta-catenin knockout HCT116, pilot screen, human colon tumor cells (AID 823;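 active = cell viability at or below a set limit in both duplicate runs, the limit being the all-compound median minus 4 SD, cut at about 23% in these data, passing the limit was not always enough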;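 note: 0% = wells killed by 20 µM Hyamine and 100% = untreated DMSO cell wells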); details: CellTiter-Glo, 60 h, at 10 µM, hits give low values
[5] = growth suppression of PTEN-deleted HCT116, pilot screen, cell-based, HCT116 clonal line, CellTiter-Glo (AID 824;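 active = viability at or below 27.92% in each of two runs, the all-compound median minus 4 SD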;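 note: 0% = 20 µM Hyamine control and 100% = vehicle cell control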); details: 60 h, at 10 µM, hits give low values
[6] = inhibitors of the yeast RAM network, pilot screen, dse1pr::URA3 reporter, 5-FOA selection (AID 869);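 note: 0% = DMSO wells with no growth and 100% = 10 µM 1-NA-PP1 with full growth; RAM network block rescues cells from 5-FOA so hits raise OD615 growth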; details: S. cerevisiae dse1pr::URA3 5-FOA growth, OD615, 2 d; at 10 µM; hits give high values; strain carries analog-sensitive mutant Cbk1 kinase
[7] = RAM signaling pathway blockade in yeast – S. cerevisiae, Pdr1DBD-CYC8 efflux-inhibited sensitized strain, primary screen (AID 1298;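 active = RAM network inhibition above 8.4% in each of two replicates, 3 SD over the compound average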;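 note: 0% = DMSO untreated cells without growth and 100% = 10 µM 1-NA-PP1 full growth; higher means more yeast growth rescued from 5-FOA killing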); details: S. cerevisiae cbk1-as DSE1-URA3 strain, 5-FOA growth OD615, 2 d; at 50 µM; hits give high values

O=S(=O)(NCC(c1cccnc1)N1CCN(Cc2ccccc2)CC1)c1ccccc1 (configuration not stated)
inactive: growth inhibition [1] -10% | growth inhibition [2] -15.8% | viability increase [3] -2.02% | viability [4] 101% | viability [5] 92.8% | inhibition [6] 1.57% | RAM network inhibition [7] 0.96%

CCOC(=O)C(C)Sc1nnc(Cn2c(=O)sc3ccccc32)n1-c1ccccc1 (configuration not stated)
inactive: growth inhibition [1] 2.42% | growth inhibition [2] -4.57% | viability increase [3] -0.22% | viability [4] 95.6% | viability [5] 92.6% | inhibition [6] 1.81% | RAM network inhibition [7] 0.1%

CCC(=O)N1C(C(=O)O)CSC1c1ccc(OC)cc1 (configuration not stated)
inactive: growth inhibition [1] -0.64% | growth inhibition [2] 6.29% | viability increase [3] -0.61% | viability [4] 98.1% | viability [5] 93.5% | inhibition [6] 1.16% | RAM network inhibition [7] 2.87%

CCOC(=O)C1CCN(C(=O)c2ccc(Cl)c(NC3=NC4CS(=O)(=O)CC4S3)c2)CC1 (configuration not stated)
inactive: growth inhibition [1] -13.6% | growth inhibition [2] -14.5% | viability increase [3] -0.09% | viability [4] 107% | viability [5] 89.4% | inhibition [6] 1.65% | RAM network inhibition [7] -0.37%

Cc1cc(C)cc(N(CC(=O)N2CCn3c2nc2ccccc23)S(=O)(=O)c2c(C)noc2C)c1
inactive: growth inhibition [1] -5.97% | growth inhibition [2] 11.2% | viability increase [3] -4.06% | viability [4] 88.9% | viability [5] 90.9% | inhibition [6] 1.79% | RAM network inhibition [7] 10.1%

O=C(C(c1ccccc1)c1ccccc1)N1CCOCC1
inactive: growth inhibition [1] -6.96% | growth inhibition [2] 1.92% | viability increase [3] -1.34% | viability [4] 100% | viability [5] 95.9% | inhibition [6] 0.87% | RAM network inhibition [7] 0.31%

CSc1nc2ccc(NS(=O)(=O)c3ccc4c(c3)OCCO4)cc2s1
inactive: growth inhibition [1] 0.175% | growth inhibition [2] 0.53% | viability increase [3] 0.31% | viability [4] 90.8% | viability [5] 88.4% | inhibition [6] 0.865% | RAM network inhibition [7] 5.46%

CCCc1cc(C(=O)Nc2sc3c(c2C(=O)OCC)CCCC3)no1
inactive: growth inhibition [1] -19% | growth inhibition [2] -10.2% | viability increase [3] 1.82% | viability [4] 104% | viability [5] 99.5% | inhibition [6] 3.09% | RAM network inhibition [7] 3.28%

Cc1nn(Cc2nc(-c3cccs3)no2)c(C)c1Br
inactive: growth inhibition [1] 0.735% | growth inhibition [2] 12% | viability increase [3] -1.13% | viability [4] 103% | viability [5] 101% | inhibition [6] 1.93% | RAM network inhibition [7] 3.61%

COc1cccc(-n2nnc3c(=O)n(C/C=C/c4ccccc4)cnc32)c1
inactive: growth inhibition [1] -5.38% | growth inhibition [2] -7.15% | viability increase [3] 0.57% | viability [4] 92.3% | viability [5] 86.9% | inhibition [6] 3.2% | RAM network inhibition [7] 2.07%

CCC(C)NC(=O)CNC(=O)Cn1c(C)cc2ccccc2c1=O (configuration not stated)
inactive: growth inhibition [1] -4.49% | growth inhibition [2] -8.84% | viability increase [3] -2.27% | viability [4] 102% | viability [5] 94.2% | inhibition [6] 0.04% | RAM network inhibition [7] 4.72%

CC1CCN(C(=O)c2cc(-c3ccccc3O)on2)CC1
inactive: growth inhibition [1] -10.2% | growth inhibition [2] 9.11% | viability increase [3] -0.44% | viability [4] 108% | viability [5] 91.5% | inhibition [6] 0.335% | RAM network inhibition [7] -2.14%

Cn1nc(-c2ccc(Cl)cc2)c2cc(C(=O)N3CCCC3)sc21
inactive: growth inhibition [1] -8.92% | growth inhibition [2] -9.39% | viability increase [3] -2.97% | viability [4] 96.9% | viability [5] 85.7% | inhibition [6] 1.97% | RAM network inhibition [7] 3.39%

Cc1cccc(-c2nc(CS(=O)CC(=O)NC3CCCC3)c(C)o2)c1 (configuration not stated)
inactive: growth inhibition [1] 6.19% | growth inhibition [2] 1.96% | viability increase [3] -3.32% | viability [4] 94.5% | viability [5] 91.7% | inhibition [6] 3.42% | RAM network inhibition [7] 4.67%

Cc1csc2ncc(C(=O)Nc3ccc4c(c3)OCCO4)c(=O)n12
inactive: growth inhibition [1] -13.1% | growth inhibition [2] -17.3% | viability increase [3] -2.34% | viability [4] 102% | viability [5] 97.5% | inhibition [6] 2.96% | RAM network inhibition [7] 6.97%

CC(C)Cc1nc(C(N)=O)c2[nH]c(=O)n(-c3ccc(F)cc3)c2n1
inactive: growth inhibition [1] -21.3% | growth inhibition [2] -27.8% | viability increase [3] -2.13% | viability [4] 100% | viability [5] 91.2% | inhibition [6] 3.68% | RAM network inhibition [7] 8.63%

Cc1ccoc1C(=O)NCc1occc1C(=O)O
inactive: growth inhibition [1] -12.6% | growth inhibition [2] -16.8% | viability increase [3] -3.44% | viability [4] 96.2% | viability [5] 93.1% | inhibition [6] -0.575% | RAM network inhibition [7] 1.58%

COc1ccccc1-n1c(CNC(=O)c2ccco2)nnc1SCC(=O)Nc1nccs1
inactive: growth inhibition [1] -0.655% | growth inhibition [2] -2.6% | viability increase [3] -5.08% | viability [4] 77.4% | viability [5] 66.2% | inhibition [6] 1.09% | RAM network inhibition [7] 1.25%

O=C(Cn1nc(-c2ccc(Cl)cc2)ccc1=O)NCC1CCCO1 (configuration not stated)
inactive: growth inhibition [1] -1.09% | growth inhibition [2] -10.1% | viability increase [3] -1.53% | viability [4] 92.5% | viability [5] 93.8% | inhibition [6] 1.24% | RAM network inhibition [7] 7.63%

CCOc1ccc(NC(=O)Nc2ccc3c(c2)N(C)C(=O)CS3)cc1
inactive: growth inhibition [1] -12% | growth inhibition [2] -33.6% | viability increase [3] -4.56% | viability [4] 98.9% | viability [5] 89.1% | inhibition [6] 4.93% | RAM network inhibition [7] 5.76%

O=C(CN(Cc1ccc(F)cc1)S(=O)(=O)c1ccccc1)N1CCCCC1
inactive: growth inhibition [1] -9.46% | growth inhibition [2] -3.51% | viability increase [3] -2.51% | viability [4] 97.3% | viability [5] 89.8% | inhibition [6] 0.975% | RAM network inhibition [7] 4.25%

COc1ccc(-c2nnc3ccc(SCC(=O)N4CCCCCC4)nn23)cc1OC
inactive: growth inhibition [1] 1.58% | growth inhibition [2] -3.42% | viability increase [3] -4.16% | viability [4] 103% | viability [5] 109% | inhibition [6] 0.615% | RAM network inhibition [7] 0.05%

CCOC(=O)N1CCN(C(=O)c2ccc3c(=O)n(CCC4=CCCCC4)c(=S)[nH]c3c2)CC1
inactive: growth inhibition [1] -6.92% | growth inhibition [2] 3.16% | viability increase [3] -7.23% | viability [4] 49.1% | viability [5] 45.5% | inhibition [6] 3.38% | RAM network inhibition [7] 4.35%

CC1=C(C(=O)OC(C)C)C(c2cccs2)n2ncnc2N1 (configuration not stated)
inactive: growth inhibition [1] -1.96% | growth inhibition [2] 7.93% | viability increase [3] -1.21% | viability [4] 101% | viability [5] 96.2% | inhibition [6] 0.955% | RAM network inhibition [7] 2.09%

O=C(c1cccc(F)c1)N1CCN=C1SCc1cccnc1
inactive: growth inhibition [1] -2.18% | growth inhibition [2] 8.84% | viability increase [3] -0.35% | viability [4] 102% | viability [5] 96.3% | inhibition [6] 0.32% | RAM network inhibition [7] 0.89%

COc1ccc(C2C(C#N)=C(N)N3C(=C2C#N)Sc2ccccc23)cc1 (configuration not stated)
inactive: growth inhibition [1] -1.28% | growth inhibition [2] -4.12% | viability increase [3] -0.06% | viability [4] 98.9% | viability [5] 102% | inhibition [6] 1.09% | RAM network inhibition [7] 8.82%

CCCCOC(=O)Nc1ccc(S(=O)(=O)Nc2cc(C)nc(C)n2)cc1
inactive: growth inhibition [1] -16.6% | growth inhibition [2] -11.7% | viability increase [3] -1.66% | viability [4] 95.8% | viability [5] 91.6% | inhibition [6] 1% | RAM network inhibition [7] 6.71%

CCOC(=O)CNC(=O)c1c2c(nc3ccccc13)CCCC2
inactive: growth inhibition [1] -6.83% | growth inhibition [2] -1.75% | viability increase [3] -5.37% | viability [4] 95.4% | viability [5] 88.2% | inhibition [6] 2.68% | RAM network inhibition [7] 5.74%

CCc1c(C)nc2[nH]nc(-c3ccccc3)n2c1=O
inactive: growth inhibition [1] -20.2% | growth inhibition [2] -10.2% | viability increase [3] 0.32% | viability [4] 96.2% | viability [5] 99.1% | inhibition [6] 1.69% | RAM network inhibition [7] 4.8%

Cc1ccccc1C(=O)OCn1nnc2ccccc2c1=O
inactive: growth inhibition [1] -1.86% | growth inhibition [2] -19.1% | viability increase [3] -2.87% | viability [4] 88.9% | viability [5] 93.2% | inhibition [6] 1.44% | RAM network inhibition [7] 2.2%

Nc1nc(N2CCOCC2)nc(N(c2ccccc2)c2ccccc2)n1
inactive: growth inhibition [1] -17.1% | growth inhibition [2] -9.3% | viability increase [3] -1.89% | viability [4] 107% | viability [5] 92.4% | inhibition [6] 1.93% | RAM network inhibition [7] 1.9%

COc1ccc(-n2nc3cc(C)c(NC(=O)CC(C)C)cc3n2)cc1
inactive: growth inhibition [1] -7.39% | growth inhibition [2] -3.86% | viability increase [3] -0.97% | viability [4] 94% | viability [5] 92.2% | inhibition [6] 0.405% | RAM network inhibition [7] 3.76%

CCCS(=O)(=O)c1nc(S(=O)(=O)c2ccc(C)cc2)c(N2CCCC2)s1
inactive: growth inhibition [1] -0.655% | growth inhibition [2] 9.56% | viability increase [3] -2.03% | viability [4] 103% | viability [5] 96.3% | inhibition [6] 4.48% | RAM network inhibition [7] 10.2%

O=C(COc1ccc(F)cc1)Nc1nccs1
inactive: growth inhibition [1] -3.23% | growth inhibition [2] 4.43% | viability increase [3] 2.32% | viability [4] 103% | viability [5] 90.2% | inhibition [6] 3.26% | RAM network inhibition [7] 5.34%

COc1ccc(COC(=O)C2=C(C)NC(=O)NC2c2ccc(O)c(OC)c2)cc1 (configuration not stated)
inactive: growth inhibition [1] -12% | growth inhibition [2] -17.8% | viability increase [3] 3.03% | viability [4] 93.1% | viability [5] 89.2% | inhibition [6] 0.34% | RAM network inhibition [7] 1.52%

CCC(NC(=O)c1ccccc1NC(=O)c1ccco1)C(=O)O (configuration not stated)
inactive: growth inhibition [1] -0.94% | growth inhibition [2] -12.6% | viability increase [3] -4.34% | viability [4] 109% | viability [5] 95.7% | inhibition [6] 0.27% | RAM network inhibition [7] 0.73%
